A selection: hits, their analogues and other compounds. The true share with any hit is near 1%.
Beta2AR agonist: beta2AR agonists driving receptor internalization, primary screen, cell-based, FAP fluorogen, flow cytometry | Beta-2 adrenergic receptor (Homo sapiens), P07550 | Am2.2-beta2AR cells | response, % (no concentration beside the values) | 340,000 compounds, 0.43% hits;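 active = response above a set limit, near 3 SD of response in nonfluorescent compounds, cut at about 42% in these data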
Target sequence (P07550 whole entry, looked up): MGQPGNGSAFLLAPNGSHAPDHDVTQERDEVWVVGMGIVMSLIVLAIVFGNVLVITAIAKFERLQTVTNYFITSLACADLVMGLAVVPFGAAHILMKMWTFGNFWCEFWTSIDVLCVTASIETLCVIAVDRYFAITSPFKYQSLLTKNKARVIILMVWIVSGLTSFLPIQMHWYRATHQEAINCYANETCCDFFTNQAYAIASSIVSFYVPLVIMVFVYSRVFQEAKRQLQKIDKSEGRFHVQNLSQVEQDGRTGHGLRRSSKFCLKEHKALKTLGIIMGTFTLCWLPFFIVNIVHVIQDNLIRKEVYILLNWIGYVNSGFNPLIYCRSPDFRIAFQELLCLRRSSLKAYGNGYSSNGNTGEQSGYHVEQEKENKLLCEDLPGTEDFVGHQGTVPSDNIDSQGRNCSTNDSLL
CHOP UPR activ: activators of apoptotic CHOP UPR arm, primary screen, cell-based, CHO-CHOP luciferase reporter, luminescence, uHTS. AID 449763, 2010. activation, % at 10 µM. 330,000 compounds, 0.34% hits. UPR activation; percent of tunicamycin response over DMSO baseline;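 active = at 10 µM dose, activation of 40% or more, normalized to positive control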;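 note: 100% = tunicamycin at 10 µg/mL and 0% = DMSO alone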
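Assay system: CHO cells with stable CHOP pathway luciferase reporter; Buffer or medium: F12 plus 10% serum; Times: 16-18 h cell attachment, then 6 h compound exposure, 37 °C; Signal: luciferase luminescence; Read-out basis: percent activation relative to tunicamycin control; Control set: tunicamycin high control, DMSO low control.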
UPR XBP1 act: activators of adaptive XBP1 UPR arm, primary screen, cell-based, CHO-XBP1 luciferase reporter, luminescence, uHTS. activation, % at 20 µM. 330,000 compounds, 0.33% hits. IRE1-XBP1 UPR activation; percent of tunicamycin response, DMSO as zero;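 active = versus positive control, 20 µM dose yields 30% or more activation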;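 note: 100% = tunicamycin at 10 µg/mL and 0% = DMSO only wells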
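Signal: luciferase luminescence; Assay system: CHO-XBP1 luciferase reporter cells; Amount: one thousand reporter cells per well; Dosing: 20 µM single concentration, DMSO 1%; Benchmarks: high control tunicamycin 10 µg/mL final, low control DMSO vehicle only; Schedule: 6 h compound exposure at 37 °C, 5% CO2; Evaluation: percent activation relative to tunicamycin reference.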
T cell HTS: modulators of CD8 T cell-vesicle binding, primary screen, mouse 2C CD8+ T cells, flow cytometry; 330,000 compounds, 0.068% hits; 2C CD8+ T cell-vesicle binding; hits give low values; AID 2052, 2009; response (vesicle binding), % at 7 µM;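 active = response, share of CD8 T cells binding vesicles, and their 90th percentile fluorescence all below set limits, cut at about 80% in these data, passing the limit was not always enough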;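 note: values below 100% mean blocked vesicle binding to the CD8+ T cells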
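Incubation: binding step 1.5 h, 37 °C, antibody labelling 20 min, ice; system: murine 2C transgenic CD8+ T lymphocytes; technique: cytometric PE anti-B7-1 and Alexa647 anti-CD8 signals after 1% paraformaldehyde fixation; also added: QL9-charged Drosophila Ld/ICAM-1/B7-1 vesicles; control set: naked versus QL9-loaded vesicles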
Beta2AR ag CP1: beta2AR agonists via receptor internalization, confirmation, cell-based, FAP fluorogen, flow cytometry, single point, cherry pick 1. Am2.2-beta2AR cells, FAP surface receptor; hits give low values. 1,100 compounds, 25% hits. shares compounds with Beta2AR agonist. percent response (surface receptor), % at 10 µM;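 active = surface receptor percent response at or below 58%, roughly 3 SD from nonfluorescent compounds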
B2AR FAP counter: counter-screen for beta-2AR agonists: fluorescence in Am2.2 cells. 1,100 tested, under 10 active. shares compounds with Beta2AR agonist. calls only at 10 µM. FAP fluorogen flow cytometry, fluorescence counterscreen; hits give low values;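 active = percent response below a set limit in fluorescence channel 1 and below 50% in channel 8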
* hit, by the source's call; i = inactive; nt = no result given.

SMILES	Beta2AR agonist	CHOP UPR activ	UPR XBP1 act	T cell HTS	Beta2AR ag CP1	B2AR FAP counter
COc1cc(/C=N/NC(=O)c2ccccc2O)ccc1OCC(=O)Nc1ccccc1	7.0	10.9	-3.8	206.9	nt	nt
Cc1cc(NC(=O)CSc2nnc3c(C)cc4ccccc4n23)no1	-20.7	-2.5	-0.9	362.0	nt	nt
CC(/C=C/c1ccccc1)=N\NC(N)=S	-5.6	3.1	5.0	232.1	90.7	i
COC1(OC)N=C(N)C2(C#N)C(c3ccc(F)cc3)C12C#N (stereo unspecified)	-0.2	-0.4	-5.0	143.4	nt	nt
Cc1ccc(N2C(=O)c3ccccc3C2=O)cc1	25.9	20.4	5.4	192.6	nt	nt
CCOc1ccccc1NC(=O)c1cccc2c1C(=O)N(C1CCCCC1)C2	-0.8	5.9	-0.2	309.0	nt	nt
CCn1nc(NS(=O)(=O)c2ccc(C)cc2)c2cc3ccccc3nc21	7.7	-0.3	-0.7	285.0	120.1	i
CCOc1ccc(CNC(=O)C(C)n2ccc3cc(S(=O)(=O)N4CCCC4)ccc32)cc1 (stereo unspecified)	-0.2	-1.3	-5.1	442.7	nt	nt
Cc1cccc(CN2CCC(Oc3ccc(C(=O)N4CCCCC4)cc3)CC2)c1	12.2	2.2	-7.0	312.2	86.2	i
O=C(Nc1ccc(S(=O)(=O)N2CCCCC2c2cccnc2)cc1)c1ccccc1F (stereo unspecified)	-5.2	-0.9	-1.2	959.7	134.5	i
N#Cc1cccc(CN2CCCN(Cc3ccc(F)cc3)S2(=O)=O)c1	1.4	0.0	-2.5	271.7	nt	nt
NC(=S)N=Nc1c(O)n(Cc2ccc(F)cc2)c2ccccc12	-2.7	-0.8	8.5	101.1	101.8	i
CCOc1cccc(CN2CCC(Oc3ccc(C(=O)N4CCCC4)cc3)CC2)c1	-5.8	2.0	-6.1	250.8	113.9	i
COC(=O)c1ccc(COc2cc(O)c3c(c2)OC(C)(C)CC3=O)cc1	45.5*	0.7	6.8	237.8	106.0	i
O=C(COC(=O)CCc1ccc(S(=O)(=O)N2CCOCC2)cc1)Nc1ccccc1OC(F)F	-0.4	19.7	-1.2	293.2	nt	nt
O=C(c1ccc(OC2CCN(Cc3ccc(F)cc3)CC2)cc1)N1CCCC1	43.1*	0.8	-1.9	181.6	45.7*	i
Oc1ccccc1Nc1nc(NCc2ccco2)c2ccccc2n1	51.3*	0.9	11.3	207.0	23.3*	i
CC(C)Cc1nc2sc3c(NCc4ccco4)ncnc3c2c2c1COC(C)(C)C2	65.1*	2.0	2.6	i	27.6*	i
Cc1ccc2nc(-c3ccc(NC(=S)NC(=O)C(C)C)cc3)sc2c1	8.3	3.0	-2.2	242.7	nt	nt
Cc1cc(C)n2nc(C(=O)Nc3cccc(S(=O)(=O)N(C)c4ccccc4)c3)nc2n1	74.5*	-0.1	0.8	296.1	12.2*	i
CCN(CC)c1ccc2c(O)cc(=O)oc2c1	-6.8	-0.8	0.5	198.6	nt	nt
Cc1ccc(C(=O)NCCNC(=O)c2ccc(C)nc2)cc1	60.6*	1.5	1.9	330.5	115.3	i
c1cc2c(cc1C1CCCCC1)c1c3n2CCCNC3CCC1 (stereo unspecified)	43.5*	32.2	7.8	238.9	100.8	i
COc1ccccc1CNC(=O)CSc1nnc2c(Cl)cc(C(F)(F)F)cn12	-14.5	-0.9	1.2	467.4	nt	nt
CSc1nc(SCCO)c2sc3nc(-c4ccco4)c4c(c3c2n1)CC(C)(C)OC4	99.5*	nt	nt	nt	6.5*	i
Cc1cc(C)n2nc(C(=O)Nc3ccc(S(=O)(=O)N4CCCC4)cc3)nc2n1	45.6*	-2.4	-2.3	436.7	98.3	i
